Test results: article PMC6643050 (Lipids, 2018)
“And” between values parts separate entries of the source, which are not always exact repeats. Equal values may be shown once.

How the values were obtained:
Δ^1–28 L-PGDS [1] = biological target: T1, Δ^1–28 L-PGDS (Homo sapiens, UniProt P41222); experiment: Intrinsic tryptophan fluorescence quenching assay; assay type: binding; conditions: compound 20 μM, L-PGDS 1.5 μM, pH 8.0; mean ± SE
T1 sequence (P41222 29-190): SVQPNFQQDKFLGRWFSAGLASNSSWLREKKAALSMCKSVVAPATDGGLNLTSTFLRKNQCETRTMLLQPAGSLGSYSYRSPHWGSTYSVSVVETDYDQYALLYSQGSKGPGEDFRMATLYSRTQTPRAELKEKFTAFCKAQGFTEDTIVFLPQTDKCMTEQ
Summary of the method: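 Recombinant human Δ1–28 L-PGDS, delipidated on hydroxypropyl-beaded dextran (1 h, 37 °C), used at 1.5 μM in 5 mM Tris–HCl pH 8.0. Test compound (2 mM DMSO stock) added at 20 μM final; equilibrated 30 min at 25 °C. Tryptophan fluorescence read at ex/em 282/340 nm and corrected for nonspecific effects with N-acetyl-L-tryptophanamide (1.5 μM). Reported relative to vehicle; ≥3 independent assays.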

Δ^1–28 L-PGDS [2] = biological target: T1, Δ^1–28 L-PGDS; experiment: Fluorescence displacement binding assay; conditions: for Binding to Δ^1–28 L-PGDS, DAUDA displacement: DAUDA probe
Δ^1–28 L-PGDS [3] = biological target: T1, Δ^1–28 L-PGDS; experiment: Determination of fluorescent probe binding affinity
L-PGDS = conditions: known high-affinity L-PGDS ligand; ref Breustedt et al., 2006; cited from earlier work
[4] = DAUDA (500 nM) displacement, L-PGDS 3 μM, pH 7.6, 25 °C, mean ± SE
[5] = Ki, DAUDA (500 nM) displacement, L-PGDS 3 μM, pH 7.6, 25 °C, mean ± SE

Compound	Quenching (%), fluorescence reduction relative to vehicle-treated Δ^1–28 L-PGDS (Δ^1–28 L-PGDS [1])	Ki (Δ^1–28 L-PGDS [2]; [5])	other results
11-hydroxy-Δ^9-tetrahydrocannabinol [11-OH-THC]	9.7 ± 1.3%		Ki (Δ^1–28 L-PGDS [2]; [4]): 61 ± 14 µM; Ki (Δ^1–28 L-PGDS [2]; DAUDA displacement): 61 ± 14 µM
CCCCC/C=C\C/C=C\C/C=C\C/C=C\CCCC(=O)OC(CO)CO [2-AG, 2-arachidonoylglycerol]	−0.8 ± 3.0%	> 200 µM	Binding to Δ^1–28 L-PGDS, DAUDA displacement (Δ^1–28 L-PGDS [2]): did not bind
CCCCC/C=C\C/C=C\C/C=C\C/C=C\CCCC(=O)NCCO [AEA, N-arachidonoylethanolamine]	3.1 ± 3.3%	> 200 µM	Affinity for Δ^1–28 L-PGDS, ANS displacement (Δ^1–28 L-PGDS [2]; ANS probe (500 nM)): lack of affinity; Binding to Δ^1–28 L-PGDS, DAUDA displacement (Δ^1–28 L-PGDS [2]): did not bind
CCCCCCC(C)(C)c1cc(O)c2c(c1)OC(C)(C)[C@@H]1CC=C(C(=O)O)C[C@@H]21 [AJA, ajulemic acid]	21.9 ± 2.9%	2.2 µM and 2.3 µM	
O=S(=O)(O)c1cccc2cccc(Nc3ccccc3)c12 [ANS, 1-anilinonaphthalene-8-sulfonic acid]			Kd (Δ^1–28 L-PGDS [3]): 3.4 ± 0.8 µM
C=C(C)[C@@H]1CCC(C)=C[C@H]1c1c(O)cc(CCCCC)cc1O [CBD, cannabidiol]	7.2 ± 2.1%	77.9 ± 3.9 µM	
CN(C)c1cccc2c(S(=O)(=O)NCCCCCCCCCCC(=O)O)cccc12 [DAUDA, 11-(dansylamino)undecanoic acid]			Kd (Δ^1–28 L-PGDS [3]): 0.96 ± 0.08 µM
CCCCCCC(CCCCCCCCCCC(=O)O)N(C)c1ccc([N+](=O)[O-])c2nonc12 (centres unmarked) [NBD-stearate, 12-N-methyl-(7-nitrobenz-2-oxa-1,3-diazo)aminostearic acid]			Binding of fluorescent probe (Δ^1–28 L-PGDS [3]; L-PGDS 1 μM titrated with probe): did not exhibit appreciable binding
CCCCCCCC/C=C\CCCCCCCC(=O)NCCO [OEA, oleoylethanolamide]	−0.9 ± 2.1%	> 200 µM	Binding to Δ^1–28 L-PGDS, DAUDA displacement (Δ^1–28 L-PGDS [2]): did not display any appreciable binding
CCCCCCCC/C=C\CCCCCCCC(=O)O [OLA, oleic acid]	15.1 ± 3.7%	1.8 ± 0.9 µM	
CCCCCCCC/C=C\CCCCCCCC(N)=O [Oleamide]	3.6 ± 2.0%	> 200 µM	
CCCCCCCCCCCCCCCC(=O)NCCO [PEA, palmitoylethanolamide]	1.3 ± 4.7%	> 200 µM	Binding to Δ^1–28 L-PGDS, DAUDA displacement (Δ^1–28 L-PGDS [2]): did not display any appreciable binding
CCCCC[C@H](O)/C=C/[C@H]1[C@H](O)CC(=O)[C@@H]1C/C=C\CCCC(=O)O [PGE2, prostaglandin E2]	6.5 ± 1.5%	128 ± 16 µM	
CCCCC[C@H](O)/C=C/[C@@H]1[C@@H](C/C=C\CCCC(=O)O)[C@@H](O)C[C@H]1O [PGF2α, prostaglandin F2α]	2.7 ± 1.7%	81 ± 9 µM	
CCCCCC/C=C\CCCCCCCC(=O)O [PLA, palmitoleic acid]	11.9 ± 2.3%	3.7 ± 0.5 µM	
CCCCC[C@H](O)/C=C/[C@@H]1[C@@H](C/C=C\CCCC(=O)NCCO)[C@@H](O)C[C@H]1O [Prostamide F2α]	0.1 ± 2.6%		Ki (Δ^1–28 L-PGDS [2]; [4]): > 200 µM; Binding to Δ^1–28 L-PGDS, DAUDA displacement (Δ^1–28 L-PGDS [2]): not found to bind with any appreciable affinity
O=C(O)C1[C@H](c2ccccc2)C(C(=O)Oc2cccc3ccccc23)[C@H]1c1ccccc1 (some centres unmarked) [SBFI-26]	33.3 ± 2.2%		Ki (Δ^1–28 L-PGDS [2]; [4]): 3 ± 0.5 µM
CCCCCc1cc(O)c2c(c1)OC(C)(C)[C@@H]1CCC(C)=C[C@@H]21 [THC, Δ^9-tetrahydrocannabinol]	14.0 ± 2.2%		Ki (Δ^1–28 L-PGDS [2]; [4]): 175 ± 26 µM
CCCCCc1cc(O)c2c(c1)OC(C)(C)[C@@H]1CCC(C(=O)O)=C[C@@H]21 [THC-COOH, 11-nor-9-carboxy-Δ^9-tetrahydrocannabinol]	15.6 ± 1.3%		Ki (Δ^1–28 L-PGDS [2]; [4]): 7.8 ± 1.7 µM; Ki (Δ^1–28 L-PGDS [2]; DAUDA displacement): 7.8 ± 1.7 µM
CC1=C(/C=C/C(C)=C/C=C/C(C)=C/C(=O)O)C(C)(C)CCC1 [all-trans retinoic acid]	71.1 ± 1.4%		Kd (L-PGDS): 0.29 µM
prostaglandin E2-glyceryl ester [PGE2-GE]	15.1 ± 1.7%		Ki (Δ^1–28 L-PGDS [2]; [4]): 11.2 ± 1.2 µM
